The M2OR odorant receptor database
Where a chain is given by its changes, count along the chain named.

Tests used:
Conditions in all cases: stereoisomer not certain
OR4X2 (Homo sapiens) = target: T1, OR4X2 (Homo sapiens) (UniProt Q8NGF9)
T1 sequence (whole entry): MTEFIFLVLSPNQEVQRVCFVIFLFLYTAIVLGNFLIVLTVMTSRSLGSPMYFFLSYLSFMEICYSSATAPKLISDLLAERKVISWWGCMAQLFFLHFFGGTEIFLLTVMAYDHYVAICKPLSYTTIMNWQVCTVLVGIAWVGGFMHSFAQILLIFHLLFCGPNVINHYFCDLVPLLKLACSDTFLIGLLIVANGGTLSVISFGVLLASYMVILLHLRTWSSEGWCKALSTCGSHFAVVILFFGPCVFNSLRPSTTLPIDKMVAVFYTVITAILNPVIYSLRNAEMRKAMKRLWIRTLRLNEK
Procedure, shortened: (§1)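 Each entry records the cell line, G-protein, co-transfected protein and tags used. Methods varied with the source, often transient luciferase assays in mammalian cell lines. A receptor–molecule pair is called responsive (active) if the original authors judged its signal statistically different from baseline and non-responsive (inactive) otherwise.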

OR51B5 (Homo sapiens) = target: T2, OR51B5 (Homo sapiens) (UniProt Q9H339)
T2 sequence (whole entry): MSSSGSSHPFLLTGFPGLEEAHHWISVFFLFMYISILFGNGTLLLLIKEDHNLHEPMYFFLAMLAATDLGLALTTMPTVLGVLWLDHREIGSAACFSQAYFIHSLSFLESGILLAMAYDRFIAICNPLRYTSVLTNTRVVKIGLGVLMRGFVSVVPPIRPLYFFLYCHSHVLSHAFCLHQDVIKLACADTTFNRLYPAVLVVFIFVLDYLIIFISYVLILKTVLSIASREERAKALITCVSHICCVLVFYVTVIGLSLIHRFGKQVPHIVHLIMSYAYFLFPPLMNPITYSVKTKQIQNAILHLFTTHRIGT
Procedure, shortened: as §1

OR4N4 (Homo sapiens) = target: T3, OR4N4 (Homo sapiens) (UniProt Q8N0Y3)
T3 sequence (whole entry): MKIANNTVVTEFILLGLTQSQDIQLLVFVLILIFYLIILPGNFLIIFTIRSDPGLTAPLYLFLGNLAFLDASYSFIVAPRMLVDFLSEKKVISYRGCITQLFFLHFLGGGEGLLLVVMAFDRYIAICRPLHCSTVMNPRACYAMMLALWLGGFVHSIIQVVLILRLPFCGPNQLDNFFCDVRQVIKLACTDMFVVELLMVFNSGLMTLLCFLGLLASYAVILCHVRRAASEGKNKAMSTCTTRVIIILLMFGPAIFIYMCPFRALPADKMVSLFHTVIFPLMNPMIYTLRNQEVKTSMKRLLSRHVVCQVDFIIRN
Procedure, shortened: as §1

OR4N5 (Homo sapiens) = target: T4, OR4N5 (Homo sapiens) (UniProt Q8IXE1)
T4 sequence (whole entry): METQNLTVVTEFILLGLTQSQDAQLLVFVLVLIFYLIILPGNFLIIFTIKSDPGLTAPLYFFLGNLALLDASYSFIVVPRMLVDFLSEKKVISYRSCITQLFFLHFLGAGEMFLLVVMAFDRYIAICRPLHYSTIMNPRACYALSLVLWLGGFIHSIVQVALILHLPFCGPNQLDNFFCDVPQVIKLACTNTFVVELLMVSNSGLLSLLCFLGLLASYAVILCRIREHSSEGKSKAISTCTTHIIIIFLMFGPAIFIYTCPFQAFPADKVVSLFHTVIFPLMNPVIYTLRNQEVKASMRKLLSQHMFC
Procedure, shortened: as §1

OR4P4 (Homo sapiens) = target: T5, OR4P4 (Homo sapiens) (UniProt Q8NGL7)
T5 sequence (whole entry): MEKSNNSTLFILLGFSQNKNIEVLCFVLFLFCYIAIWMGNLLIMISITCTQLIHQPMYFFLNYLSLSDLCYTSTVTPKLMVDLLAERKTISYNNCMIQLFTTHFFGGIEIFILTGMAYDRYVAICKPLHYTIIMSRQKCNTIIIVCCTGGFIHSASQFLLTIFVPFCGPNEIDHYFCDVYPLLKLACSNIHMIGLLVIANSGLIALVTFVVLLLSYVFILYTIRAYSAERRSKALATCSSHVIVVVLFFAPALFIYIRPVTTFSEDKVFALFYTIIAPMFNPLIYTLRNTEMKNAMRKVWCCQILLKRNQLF
Procedure, shortened: as §1

OR4Q3 (Homo sapiens) = target: T6, OR4Q3 (Homo sapiens) (UniProt Q8NH05)
T6 sequence (whole entry): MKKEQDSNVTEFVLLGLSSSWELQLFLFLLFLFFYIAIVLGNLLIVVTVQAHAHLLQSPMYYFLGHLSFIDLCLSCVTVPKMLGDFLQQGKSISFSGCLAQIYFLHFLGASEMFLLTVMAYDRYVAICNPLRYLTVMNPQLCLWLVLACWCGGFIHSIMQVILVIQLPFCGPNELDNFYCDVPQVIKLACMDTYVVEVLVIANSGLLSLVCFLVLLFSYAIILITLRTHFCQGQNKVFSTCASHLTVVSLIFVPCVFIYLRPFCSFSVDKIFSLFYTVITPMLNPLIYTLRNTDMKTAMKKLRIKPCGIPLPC
Procedure, shortened: as §1

OR4S1 (Homo sapiens) = target: T7, OR4S1 (Homo sapiens) (UniProt Q8NGB4)
T7 sequence (whole entry): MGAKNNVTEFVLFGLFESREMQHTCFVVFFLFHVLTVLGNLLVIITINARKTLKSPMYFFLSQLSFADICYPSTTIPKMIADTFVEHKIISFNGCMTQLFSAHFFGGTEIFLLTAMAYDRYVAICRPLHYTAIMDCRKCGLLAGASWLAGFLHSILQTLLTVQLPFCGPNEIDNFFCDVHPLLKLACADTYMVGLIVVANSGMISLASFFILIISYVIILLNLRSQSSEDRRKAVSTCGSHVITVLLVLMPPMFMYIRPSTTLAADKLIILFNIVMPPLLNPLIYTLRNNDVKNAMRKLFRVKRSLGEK
Procedure, shortened: as §1

OR4S2 (Homo sapiens) = target: T8, OR4S2 (Homo sapiens) (UniProt Q8NH73)
T8 sequence (whole entry): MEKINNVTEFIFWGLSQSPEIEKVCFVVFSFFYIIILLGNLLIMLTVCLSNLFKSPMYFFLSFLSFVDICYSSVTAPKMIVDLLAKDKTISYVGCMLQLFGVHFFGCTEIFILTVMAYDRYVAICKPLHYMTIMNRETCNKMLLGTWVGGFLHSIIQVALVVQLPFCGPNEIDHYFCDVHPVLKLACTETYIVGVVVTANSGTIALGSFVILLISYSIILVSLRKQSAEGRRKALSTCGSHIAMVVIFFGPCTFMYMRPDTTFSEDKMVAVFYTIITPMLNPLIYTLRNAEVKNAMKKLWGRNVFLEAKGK
Procedure, shortened: as §1

OR4X1 (Homo sapiens) = target: T9, OR4X1 (Homo sapiens) (UniProt Q8NH49)
T9 sequence (whole entry): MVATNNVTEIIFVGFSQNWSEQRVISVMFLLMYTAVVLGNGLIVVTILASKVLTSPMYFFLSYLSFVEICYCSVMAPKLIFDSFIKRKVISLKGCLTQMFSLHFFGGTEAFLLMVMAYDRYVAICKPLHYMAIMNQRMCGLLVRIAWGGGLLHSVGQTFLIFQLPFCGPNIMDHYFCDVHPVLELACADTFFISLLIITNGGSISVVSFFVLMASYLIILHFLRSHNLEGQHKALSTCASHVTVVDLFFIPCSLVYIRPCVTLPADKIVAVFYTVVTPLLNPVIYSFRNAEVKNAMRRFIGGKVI
Procedure, shortened: as §1

OR51A2 (Homo sapiens) = target: T10, OR51A2 (Homo sapiens) (UniProt Q8NGJ7)
T10 sequence (whole entry): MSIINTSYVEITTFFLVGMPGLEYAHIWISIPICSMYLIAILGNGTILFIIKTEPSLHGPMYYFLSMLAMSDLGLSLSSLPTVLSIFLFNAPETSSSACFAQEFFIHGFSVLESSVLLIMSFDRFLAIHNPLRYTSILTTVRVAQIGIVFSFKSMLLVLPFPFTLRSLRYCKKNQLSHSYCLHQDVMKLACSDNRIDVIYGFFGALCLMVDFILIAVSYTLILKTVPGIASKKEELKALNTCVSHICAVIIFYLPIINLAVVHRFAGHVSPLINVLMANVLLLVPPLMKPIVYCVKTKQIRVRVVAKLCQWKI
Procedure, shortened: as §1

OR51A4 (Homo sapiens) = target: T11, OR51A4 (Homo sapiens) (UniProt Q8NGJ6)
T11 sequence (whole entry): T10 sequence (whole entry) with G59E, T94I, S97N, S167N, P227L, E235Q, G267R, M288T, K289N, W311R
Procedure, shortened: as §1

OR51A7 (Homo sapiens) = target: T12, OR51A7 (Homo sapiens) (UniProt Q8NH64)
T12 sequence (whole entry): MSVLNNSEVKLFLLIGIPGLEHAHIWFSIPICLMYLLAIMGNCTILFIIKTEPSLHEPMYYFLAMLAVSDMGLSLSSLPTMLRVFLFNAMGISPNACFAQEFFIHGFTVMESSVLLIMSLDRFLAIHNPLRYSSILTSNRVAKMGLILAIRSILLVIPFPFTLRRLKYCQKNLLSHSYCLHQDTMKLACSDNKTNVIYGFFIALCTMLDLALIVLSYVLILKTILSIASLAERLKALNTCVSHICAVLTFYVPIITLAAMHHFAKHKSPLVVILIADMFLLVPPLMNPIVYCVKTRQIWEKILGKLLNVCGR
Procedure, shortened: as §1

OR51B2 (Homo sapiens) = target: T13, OR51B2 (Homo sapiens) (UniProt Q9Y5P1)
T13 sequence (whole entry): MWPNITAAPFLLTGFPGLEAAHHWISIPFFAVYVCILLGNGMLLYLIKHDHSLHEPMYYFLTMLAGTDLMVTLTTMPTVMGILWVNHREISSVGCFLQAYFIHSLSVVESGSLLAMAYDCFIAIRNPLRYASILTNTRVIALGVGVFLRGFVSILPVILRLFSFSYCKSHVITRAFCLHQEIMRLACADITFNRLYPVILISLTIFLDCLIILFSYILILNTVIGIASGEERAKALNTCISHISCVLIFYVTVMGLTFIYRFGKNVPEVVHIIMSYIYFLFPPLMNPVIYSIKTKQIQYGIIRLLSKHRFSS
Procedure, shortened: as §1

OR51B4 (Homo sapiens) = target: T14, OR51B4 (Homo sapiens) (UniProt Q9Y5P0)
T14 sequence (whole entry): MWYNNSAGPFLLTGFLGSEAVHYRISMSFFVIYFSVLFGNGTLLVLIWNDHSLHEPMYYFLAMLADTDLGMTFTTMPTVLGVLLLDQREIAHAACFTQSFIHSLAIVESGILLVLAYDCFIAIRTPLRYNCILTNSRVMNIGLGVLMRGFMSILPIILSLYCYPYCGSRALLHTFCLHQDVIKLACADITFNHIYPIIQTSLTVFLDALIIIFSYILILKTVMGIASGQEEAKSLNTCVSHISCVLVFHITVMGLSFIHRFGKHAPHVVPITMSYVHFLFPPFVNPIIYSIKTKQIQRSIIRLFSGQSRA
Procedure, shortened: as §1

OR51B6 (Homo sapiens) = target: T15, OR51B6 (Homo sapiens) (UniProt Q9H340)
T15 sequence (whole entry): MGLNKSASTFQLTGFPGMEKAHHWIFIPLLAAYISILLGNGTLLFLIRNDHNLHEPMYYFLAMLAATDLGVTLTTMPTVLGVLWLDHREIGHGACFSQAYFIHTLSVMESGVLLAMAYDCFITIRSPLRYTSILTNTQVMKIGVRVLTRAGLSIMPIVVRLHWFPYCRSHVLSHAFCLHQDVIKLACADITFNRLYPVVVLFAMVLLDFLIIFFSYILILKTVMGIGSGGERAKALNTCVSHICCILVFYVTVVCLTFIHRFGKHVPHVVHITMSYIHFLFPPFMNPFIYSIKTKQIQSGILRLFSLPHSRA
Procedure, shortened: as §1

OR4N2 = system: T16, OR4N2
T16 sequence (whole entry): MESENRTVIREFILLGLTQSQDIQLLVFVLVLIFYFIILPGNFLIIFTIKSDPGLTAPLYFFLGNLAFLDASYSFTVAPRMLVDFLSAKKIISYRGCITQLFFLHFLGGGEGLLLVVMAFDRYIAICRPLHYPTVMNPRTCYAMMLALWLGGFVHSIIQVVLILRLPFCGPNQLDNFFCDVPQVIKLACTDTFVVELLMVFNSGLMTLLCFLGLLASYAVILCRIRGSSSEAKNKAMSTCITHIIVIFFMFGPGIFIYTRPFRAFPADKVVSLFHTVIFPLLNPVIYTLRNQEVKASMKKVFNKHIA
Procedure, shortened: as §1

OR4Q3 T135A = system: T17, OR4Q3 T135A
T17 sequence (whole entry): T6 sequence (whole entry) with T135A
Procedure, shortened: as §1

Measured: odorant receptor agonist call

CC(C)=CCCC(C)=CCO
inactive: OR4X2 (Homo sapiens) | OR51B5 (Homo sapiens)

CCCCCC(S)C(C)CO (configuration not stated)
not listed: OR4N2 | OR4Q3 T135A
inactive: all other assays above

Cc1cnc(C)c(C)n1
inactive: all assays above

CCCCCCCCCCCCCCCCCC(=O)OCC
inactive: OR51B5 (Homo sapiens)

CCCCCCCC(=O)OC
inactive: OR51B5 (Homo sapiens)

Cc1cnc(C)cn1
inactive: OR51B5 (Homo sapiens)
